Reference: ChEMBL document CHEMBL4354800, “Amphiphilic nebramine-based hybrids Rescue legacy antibiotics from intrinsic resistance in multidrug-resistant Gram-negative bacilli” (Eur J Med Chem, 2019)

How the values were obtained:
Pseudomonas aeruginosa [1] = assay: Potentiation of ciprofloxacin-induced antibacterial activity against MDR/XDR Pseudomonas aeruginosa isolate 101885 harboring GyrA T83I mutant assessed as fold reduction in ciprofloxacin MIC at 9 uM incubated for 18 hrs by broth microdilution method; format: functional
Klebsiella pneumoniae [2] = assay: Antimicrobial activity against Klebsiella pneumoniae 113254 incubated for 18 hrs by broth dilution method; format: functional; conditions: Klebsiella pneumoniae, 113254, 18 h
In short: (§1)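 CLSI broth microdilution. Overnight cultures were adjusted to 0.5 McFarland in saline, diluted 1:50 in Mueller-Hinton broth, and inoculated at a final 5 × 10^5 CFU/mL. Compounds were tested as 2-fold serial dilutions and incubated 18 h at 37 °C. MIC was the lowest concentration with no visible turbidity, confirmed by absorbance at 590 nm.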

Klebsiella pneumoniae [3] = assay: Antimicrobial activity against Klebsiella pneumoniae 113250 incubated for 18 hrs by broth dilution method; format: functional; conditions: Klebsiella pneumoniae, 113250, 18 h; in short: as §1
Escherichia coli [4] = assay: Synergistic antibacterial activity against Escherichia coli 94474 assessed as fractional inhibitory concentration index in presence of rifampicin incubated for 18 hrs by broth dilution method; format: functional
In short: (§2)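 Checkerboard titration of the adjuvant against the antibiotic, run under the CLSI microdilution conditions (MHB, 5 × 10^5 CFU/mL, 18 h, 37 °C). Each agent's FIC is its MIC in combination divided by its MIC alone; FICI is the sum of the two FICs. FICI ≤0.5 was read as synergy, >0.5–4.0 as no interaction, and >4.0 as antagonism.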

Escherichia coli [5] = assay: Synergistic antibacterial activity against Escherichia coli 107115 assessed as fractional inhibitory concentration index in presence of rifampicin incubated for 18 hrs by broth dilution method; format: functional; in short: as §2
Klebsiella pneumoniae [6] = assay: Synergistic antibacterial activity against Klebsiella pneumoniae 113250 assessed as fractional inhibitory concentration index in presence of minocycline incubated for 18 hrs by broth dilution method; format: functional; in short: as §2
[7] = Hemolytic activity against porcine erythrocytes assessed as hemoglobin release at 512 ug/ml incubated for 1 hr by spectrophotometric analysis relative to control; format: ADME, cell-based, Sus scrofa, Erythrocyte; conditions: pig, read-out: Activity
In short: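 Porcine erythrocytes were washed three times in PBS and used at 3 × 10^8 cells/mL final. Compounds were serially diluted in PBS at twice the final concentration, mixed with an equal volume of cells, and incubated 1 h at 37 °C. After centrifugation (1000 g, 4 °C, 10 min), hemoglobin in the supernatant was read at 570 nm. Percent hemolysis was scaled between PBS (0%) and 0.1% Triton X-100 (100%).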

Klebsiella pneumoniae [8] = assay: Potentiation of minocycline-induced antibacterial activity against Klebsiella pneumoniae 116381 assessed as fold reduction in minocycline MIC at 7.5 uM incubated for 18 hrs by broth dilution method; format: functional
In short: (§3)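 Antibiotic MIC determined by CLSI broth microdilution (MHB, 5 × 10^5 CFU/mL, 18 h, 37 °C), once alone and once with a fixed concentration of the adjuvant. Potentiation is the ratio of the antibiotic MIC alone to its MIC in the presence of the adjuvant.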

Pseudomonas aeruginosa [9] = assay: Potentiation of minocycline-induced antibacterial activity against wild type Pseudomonas aeruginosa PAO1 assessed as fold reduction in minocycline MIC at 7.5 uM incubated for 18 hrs by broth microdilution method; format: functional; in short: as §3
Pseudomonas aeruginosa [10] = assay: Potentiation of moxifloxacin-induced antibacterial activity against MDR/XDR Pseudomonas aeruginosa isolate 101243 devoid of GyrA T83I mutant assessed as fold reduction in moxifloxacin MIC at 7.5 uM incubated for 18 hrs by broth microdilution method; format: functional
In short: (§4)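 CLSI broth microdilution. Overnight cultures were set to 0.5 McFarland in saline, diluted 1:50 in Mueller-Hinton broth to a final 5 × 10^5 CFU/mL, and incubated 18 h at 37 °C against 2-fold antibiotic dilutions. A fixed adjuvant level was present throughout. MIC = lowest concentration with no visible turbidity, confirmed at 590 nm. Potentiation = fold drop in antibiotic MIC versus antibiotic alone.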

Pseudomonas aeruginosa [11] = assay: Potentiation of minocycline-induced antibacterial activity against MDR/XDR Pseudomonas aeruginosa isolate PA264-104354 harboring GyrA T83I mutant assessed as fold reduction in minocycline MIC at 7.5 uM incubated for 18 hrs by broth microdilution method; format: functional
Pseudomonas aeruginosa [12] = assay: Potentiation of minocycline-induced antimicrobial activity against MDR/XDR Pseudomonas aeruginosa isolate 100036 harboring GyrA Thr83Ile mutant assessed as minocycline MIC50 incubated for 18 hrs by broth microdilution method (reference value: 16 microg/ml); format: functional; conditions: isolate 100036, 18 h
Pseudomonas aeruginosa [13] = assay: Potentiation of rifampicin-induced antimicrobial activity against MDR/XDR Pseudomonas aeruginosa isolate 101885 harboring GyrA Thr83Ile mutant assessed as rifampicin MIC50 incubated for 18 hrs by broth microdilution method (reference value: 8 microg/ml); format: functional; conditions: isolate 101885, 18 h
Pseudomonas aeruginosa [14] = assay: Potentiation of rifampicin-induced antimicrobial activity against MDR/XDR Pseudomonas aeruginosa isolate PA259-96918 harboring GyrA Thr83Ile mutant assessed as rifampicin MIC50 incubated for 18 hrs by broth microdilution method (reference value: 8 microg/ml); format: functional; conditions: isolate PA259-96918, 18 h
Pseudomonas aeruginosa [15] = assay: Potentiation of rifampicin-induced antimicrobial activity against MDR/XDR Pseudomonas aeruginosa isolate 91433 devoid of GyrA Thr83Ile mutant assessed as rifampicin MIC50 incubated for 18 hrs by broth microdilution method (reference value: 8 microg/ml); format: functional; conditions: isolate 91433, 18 h
Acinetobacter baumannii [16] = assay: Antimicrobial activity against multidrug-resistant Acinetobacter baumannii AB027 incubated for 18 hrs by broth dilution method; format: functional; conditions: AB027, 18 h
In short: (§5)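 Broth microdilution per CLSI: overnight cultures set to 0.5 McFarland in saline, diluted 1:50 in Mueller-Hinton broth to a final 5 × 10^5 CFU/mL, added to 2-fold serial dilutions, incubated 18 h at 37 °C; MIC is the lowest concentration without visible turbidity, confirmed at 590 nm.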

Acinetobacter baumannii [17] = assay: Antimicrobial activity against multidrug-resistant Acinetobacter baumannii AB031 incubated for 18 hrs by broth dilution method; format: functional; conditions: AB031, 18 h; in short: as §5
Acinetobacter baumannii [18] = assay: Synergistic antibacterial activity against multidrug-resistant Acinetobacter baumannii AB031 assessed as fractional inhibitory concentration index in presence of rifampicin incubated for 18 hrs by broth dilution method; format: functional
Acinetobacter baumannii [19] = assay: Potentiation of rifampicin-induced antibacterial activity against multidrug-resistant Acinetobacter baumannii AB031 assessed as fold reduction in rifampicin MIC at 7.5 uM incubated for 18 hrs by broth dilution method; format: functional; in short: as §4
Pseudomonas aeruginosa [20] = assay: Potentiation of minocycline-induced antimicrobial activity against MDR/XDR Pseudomonas aeruginosa isolate 101885 harboring GyrA Thr83Ile mutant assessed as minocycline MIC80 incubated for 18 hrs by broth microdilution method (reference value: 32 microg/ml); format: functional; conditions: isolate 101885, 18 h
Pseudomonas aeruginosa [21] = assay: Potentiation of minocycline-induced antimicrobial activity against MDR/XDR Pseudomonas aeruginosa isolate PA264-104354 harboring GyrA Thr83Ile mutant assessed as minocycline MIC80 incubated for 18 hrs by broth microdilution method (reference value: 32 microg/ml); format: functional; conditions: isolate PA264-104354, 18 h
Pseudomonas aeruginosa [22] = assay: Potentiation of rifampicin-induced antimicrobial activity against MDR/XDR Pseudomonas aeruginosa isolate PA264-104354 harboring GyrA Thr83Ile mutant assessed as rifampicin MIC80 incubated for 18 hrs by broth microdilution method (reference value: 16 microg/ml); format: functional; conditions: isolate PA264-104354, 18 h

With `Cl.Cl.Cl.Cl.Cl.Cl.NC[C@H]1O[C@H](O[C@H]2[C@H](OCCCCCCCCCCN3CCN(Cc4cccc5ccccc45)CC3)[C@@H](O)[C@H](N)C[C@@H]2N)[C@H](N)C[C@@H]1O` the “fold change (FC)” value (Pseudomonas aeruginosa [1]) was 8.
In the case of `Cl.Cl.Cl.Cl.Cl.NC[C@H]1O[C@H](O[C@H]2[C@H](OCCCCCCCCCCCCN3CCN(c4cc5c(cc4F)c(=O)c(C(=O)O)cn5C4CC4)CC3)[C@@H](O)[C@H](N)C[C@@H]2N)[C@H](N)C[C@@H]1O`, the MIC (Klebsiella pneumoniae [2]) is reported as 128 µg/mL, the MIC (Klebsiella pneumoniae [3]) is reported as 128 µg/mL and the “fractional inhibitory concentration index (FICI)” value (Escherichia coli [4]) is reported as 0.004 - 0.035. For the same compound, the “fractional inhibitory concentration index (FICI)” value (Escherichia coli [5]) was 0.015 - 0.02, the “fractional inhibitory concentration index (FICI)” value (Klebsiella pneumoniae [6]) was 0.504 and the hemolysis at 1 h, 512 ug/ml [7] was < 10%.
With `COc1c(N2C[C@@H]3CCCN(CCCCCCCCCCCCO[C@@H]4[C@@H](O)[C@H](N)C[C@H](N)[C@H]4O[C@H]4O[C@H](CN)[C@@H](O)C[C@H]4N)[C@@H]3C2)c(F)cc2c(=O)c(C(=O)O)cn(C3CC3)c12.Cl.Cl.Cl.Cl.Cl` the “fold change (FC)” value (Klebsiella pneumoniae [8]) was 16, the “fold change (FC)” value (Pseudomonas aeruginosa [9]) was 8 and the “fold change (FC)” value (Pseudomonas aeruginosa [10]) was 32. The “fold change (FC)” value (Pseudomonas aeruginosa [11]) was 64, the MIC50 (Pseudomonas aeruginosa [12]) was 0.5 µg/mL and the MIC50 (Pseudomonas aeruginosa [13]) was 0.06 µg/mL. For the same compound, the MIC50 (Pseudomonas aeruginosa [14]) was 0.06 µg/mL, the MIC50 (Pseudomonas aeruginosa [15]) was 0.06 µg/mL and the MIC (Acinetobacter baumannii [16]) was > 256 µg/mL. For the same compound, the MIC (Acinetobacter baumannii [17]) was 128 µg/mL, the “fractional inhibitory concentration index (FICI)” value (Acinetobacter baumannii [18]) was 0.04 and the “fold change (FC)” value (Acinetobacter baumannii [19]) was 64. The MIC80 (Pseudomonas aeruginosa [20]) was 1 µg/mL, the MIC80 (Pseudomonas aeruginosa [21]) was 1 µg/mL and the MIC80 (Pseudomonas aeruginosa [22]) was 0.13 µg/mL.
